According to ChEMBL document CHEMBL1139283, “Synthesis and biological activity of 1,4-dihydrobenzothiopyrano[4,3-c]pyrazole derivatives, novel pro-apoptotic mitochondrial targeted agents” (Bioorg Med Chem, 2009):
The source made the active and inactive calls. No cut-off for these calls is given here.

Assays:
HL-60 = experiment: Cytotoxicity against human HL60 cells after 72 hrs by trypan blue assay; type: functional, cell-based; conditions: HL-60, 72 h
Outline: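 HL-60 cells kept in RPMI 1640 with 15% heat-inactivated FCS plus antibiotics, 37 °C, 5% CO2. 4×10^4 cells/well seeded, 24 h, then a range of concentrations added to complete medium for 72 h. Cell number counted by trypan blue; IC50 is the concentration giving 50% fewer cells than control cultures.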

HeLa [1] = experiment: Cytotoxicity against human HeLa cells after 72 hrs by trypan blue assay; type: functional, cell-based
Outline: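 HeLa cells kept in Ham's F-12 with 10% heat-inactivated FCS plus antibiotics, 37 °C, 5% CO2. 4×10^4 cells/well seeded, 24 h, medium renewed, then a range of concentrations added for 72 h. Viability by trypan blue; IC50 is the concentration giving 50% fewer cells than control.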

Salmonidae = experiment: Binding affinity to Salmon testes DNA assessed as drug-DNA complex formation by linear flow dichroism method
Outline: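 Salmon testes DNA at 1.6×10^-3 M in ETN buffer (10 mM Tris, 10 mM NaCl, 1 mM EDTA, pH 7). DNA concentration set from extinction coefficient 6600 M(p)-1 cm-1 at 260 nm. Linear dichroism spectra recorded at 25 °C at [drug]/[DNA] = 0.00 and 0.08.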

HeLa [2] = experiment: Induction of apoptosis in human HeLa cells assessed as early stage apoptotic cell count at 50 uM treated for 48 hrs before Annexin-V-FITC PI staining by flow cytometry; type: functional
Outline: (§1)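 Near-confluent HeLa cells exposed to 50 μM agent for 0, 24 or 48 h at 37 °C. About 5×10^5 cells in binding buffer (10 mM Hepes pH 7.5, 140 mM NaCl, 2.5 mM CaCl2) stained with 1 μg/ml Annexin V-FITC and 1 μg/ml PI, 10 min at room temperature in the dark. Flow cytometry; mean of three independent experiments.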

HeLa [3] = experiment: Induction of apoptosis in human HeLa cells assessed as late stage apoptotic cell count at 50 uM treated for 24 hrs before Annexin-V-FITC PI staining by flow cytometry; type: functional; outline: as §1
Rattus norvegicus [4] = organism: Rattus norvegicus; experiment: Induction of apoptosis inducing factor release in rat liver mitochondria at 50 uM by Western blotting in presence of cyclosporin A; type: functional
Outline: (§2)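 Rat liver mitochondria (1 mg protein/mL) incubated 15 min at 20 °C in standard medium with 30 μM Ca2+ unless omitted. Agent 50 μM, CsA 1 μM. Supernatant after 13,000 g, 10 min, 4 °C, concentrated and run on SDS-PAGE (15% for cyt c, 10% for AIF). Western blot with anti-cyt c and anti-AIF antibodies.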

Rattus norvegicus [5] = organism: Rattus norvegicus; experiment: Induction of apoptosis inducing factor release in rat liver mitochondria at 50 uM by Western blotting in presence of Ca2+; type: functional; outline: as §2
Rattus norvegicus [6] = organism: Rattus norvegicus; experiment: Increase in hydrogen peroxide production in rat liver mitochondria assessed per mg of protein at 50 uM; type: functional
Outline: (§3)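 Rat liver mitochondria, 1 mg protein/mL, 20 °C, standard succinate/rotenone medium pH 7.4 with 30 μM Ca2+ unless omitted. Agent 50 μM. H2O2 measured fluorometrically by the scopoletin method, expressed per mg protein; mean ± SD of four independent experiments.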

HeLa [7] = experiment: Induction of DNA fragmentation in human HeLa cells at 100 uM after 24 hrs in presence of cyclosporin A; type: functional, cell-based
Outline: (§4)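 HeLa cells (5×10^5) grown 24 h at 37 °C, optionally pretreated 30 min at 37 °C with 5 μM CsA. Medium renewed, agent added at 100 μM for 24 h. Extracted DNA in TE buffer run on 0.8% agarose gel in TBE, pH 8.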

Rattus norvegicus [8] = organism: Rattus norvegicus; experiment: Decrease in mitochondrial sulfydryl groups in rat liver mitochondria at 50 uM in presence of DTE; type: functional
Outline: (§5)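 Rat liver mitochondria (1 mg protein/mL) at 20 °C in 250 mM sucrose, 10 mM Hepes pH 7.4, 5 mM succinate, 1.25 μM rotenone with 30 μM Ca2+ unless omitted. Agent 50 μM; DTE 2 mM where present. Protein thiol oxidation measured; mean ± SD of four independent experiments.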

Rattus norvegicus [9] = organism: Rattus norvegicus; experiment: Effect on mitochondrial swelling in rat liver mitochondria assessed as complete collapse of electrical membrane potential at 50 uM in presence of Ca2+; type: functional
Rattus norvegicus [10] = organism: Rattus norvegicus; experiment: Effect on mitochondrial swelling in rat liver mitochondria assessed as complete collapse of electrical membrane potential at 50 uM; type: functional
HeLa [11] = experiment: Induction of apoptosis in human HeLa cells assessed as late stage apoptotic cell count at 50 uM using Annexin-V-FITC PI stain by flow cytometry; type: functional; outline: as §1
HeLa [12] = experiment: Cytotoxicity against human HeLa cells assessed as viable cells at 6 uM after 72 hrs by trypan blue assay in presence of cyclosporin A; type: functional; conditions: read-out: Activity
Outline: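 HeLa cells seeded, after 24 h pretreated 30 min with 2 μM CsA. Medium renewed, 6 μM agent added, 72 h. Viable cells counted by trypan blue and expressed as percent of control culture cell number.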

Rattus norvegicus [13] = organism: Rattus norvegicus; experiment: Effect on mitochondrial swelling in rat liver mitochondria assessed as complete collapse of electrical membrane potential at 50 uM in presence of bongkrekic acid; type: functional
Rattus norvegicus [14] = organism: Rattus norvegicus; experiment: Effect on mitochondrial swelling in rat liver mitochondria assessed as complete collapse of electrical membrane potential at 50 uM in presence of cyclosporin A; type: functional
Rattus norvegicus [15] = organism: Rattus norvegicus; experiment: Increase in hydrogen peroxide production in rat liver mitochondria assessed per mg of protein at 50 uM in presence of CA2+; type: functional; outline: as §3
HeLa [16] = experiment: Induction of DNA fragmentation in human HeLa cells at 100 uM after 24 hrs; type: functional, cell-based; outline: as §4
HeLa [17] = experiment: Induction of apoptosis in human HeLa cells assessed as early stage apoptotic cell count at 50 uM treated for 24 hrs before Annexin-V-FITC PI staining by flow cytometry; type: functional; outline: as §1
Rattus norvegicus [18] = organism: Rattus norvegicus; experiment: Effect on mitochondrial swelling in rat liver mitochondria assessed as complete collapse of electrical membrane potential at 50 uM in presence of N-ethylmaleimide; type: functional
Rattus norvegicus [19] = organism: Rattus norvegicus; experiment: Decrease in mitochondrial sulfydryl groups in rat liver mitochondria at 50 uM; type: functional; parameters: scale not given: the % may be the effect or the level left; outline: as §5
HeLa [20] = experiment: Induction of mitochondrial membrane depolarization in human HeLa cells at 50 uM after 24 hrs by FL2 staining; type: functional
Outline: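 Near-confluent HeLa cells given 50 μM agent in DMSO for 24 h at 37 °C; JC-1 added at […] final for the last 10 min. Positive control 20 μM H2O2 for 24 h. After cold PBS wash, flow cytometry with 488 nm excitation; monomers at 530 nm, aggregates (FL2) at 585/650 nm. At least 10,000 events; one of four experiments.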

Rattus norvegicus [21] = organism: Rattus norvegicus; experiment: Induction of cytochrome c release in rat liver mitochondria at 50 uM by Western blotting in presence of Ca2+; type: functional; outline: as §2
HeLa [22] = experiment: Induction of apoptosis in human HeLa cells assessed as early stage apoptotic cell count at 50 uM using Annexin-V-FITC PI stain by flow cytometry; type: functional; outline: as §1
HeLa [23] = experiment: Induction of apoptosis in human HeLa cells assessed as late stage apoptotic cell count at 50 uM treated for 48 hrs before Annexin-V-FITC PI staining by flow cytometry; type: functional; outline: as §1
Rattus norvegicus [24] = organism: Rattus norvegicus; experiment: Effect on mitochondrial swelling in rat liver mitochondria assessed as complete collapse of electrical membrane potential at 50 uM in presence of ADP; type: functional
HeLa [25] = experiment: Induction of apoptosis in human HeLa cells assessed as dead cell count at 50 uM treated for 48 hrs before Annexin-V-FITC PI staining by flow cytometry; type: functional
Rattus norvegicus [26] = organism: Rattus norvegicus; experiment: Decrease in mitochondrial sulfydryl groups in rat liver mitochondria at 50 uM in presence of Ca2+; type: functional; outline: as §5
HeLa [27] = experiment: Induction of apoptosis in human HeLa cells assessed as non apoptotic cell count at 50 uM treated for 24 hrs before Annexin-V-FITC PI staining by flow cytometry; type: functional; outline: as §1
Rattus norvegicus [28] = organism: Rattus norvegicus; experiment: Induction of cytochrome c release in rat liver mitochondria at 50 uM by Western blotting in presence of cyclosporin A; type: functional; outline: as §2
HeLa [29] = experiment: Induction of apoptosis in human HeLa cells assessed as non apoptotic cell count at 50 uM treated for 48 hrs before Annexin-V-FITC PI staining by flow cytometry; type: functional; outline: as §1
HeLa [30] = experiment: Induction of apoptosis in human HeLa cells assessed as non apoptotic cell count at 50 uM using Annexin-V-FITC PI stain by flow cytometry; type: functional; outline: as §1
HeLa [31] = experiment: Induction of apoptosis in human HeLa cells assessed as dead cell count at 50 uM using Annexin-V-FITC PI stain by flow cytometry; type: functional
HeLa [32] = experiment: Induction of apoptosis in human HeLa cells assessed as dead cell count at 50 uM treated for 24 hrs before Annexin-V-FITC PI staining by flow cytometry; type: functional

SMILES: Clc1ccc2c(c1)SCc1cnn(-c3ccccc3)c1-2
- IC50 (HL-60): > 20 µM
- IC50 (HeLa [1]): > 20 µM

SMILES: COc1ccc2c(c1)SCc1cn[nH]c1-2
- IC50 (HL-60): > 20 µM
- IC50 (HeLa [1]): > 20 µM

SMILES: COc1ccc2c(c1)SCc1cnn(-c3ccccc3)c1-2
- IC50 (HL-60): 12.5 µM
- IC50 (HeLa [1]): 17.2 µM
- Activity (Salmonidae): inactive

SMILES: COc1ccc(-n2cc3c(n2)-c2ccc(OC)cc2SC3)cc1
- IC50 (HL-60): > 20 µM
- IC50 (HeLa [1]): > 20 µM

SMILES: COc1ccc2c(c1)SCc1cnn(-c3ccc(Cl)cc3)c1-2
- Activity (HeLa [2]): 8.5%
- Activity (HeLa [3]): 28.2%
- Activity (Rattus norvegicus [4]): inactive
- Activity (Rattus norvegicus [5]): Active
- Activity (Rattus norvegicus [6]): 0.25 nmol
- Activity (HeLa [7]): inactive
- Activity (Rattus norvegicus [8]): Active
- Activity (Rattus norvegicus [9]): Active
- Activity (Rattus norvegicus [10]): inactive
- Activity (HeLa [11]): 1.2%
- viability at 6 µM (HeLa [12]): 64%
- Activity (Rattus norvegicus [13]): inactive
- IC50 (HL-60): 3.8 µM
- Activity (Rattus norvegicus [14]): inactive
- Activity (Rattus norvegicus [15]): 0.55 nmol
- Activity (HeLa [16]): Active
- Activity (HeLa [17]): 19.7%
- Activity (Rattus norvegicus [18]): inactive
- Activity (Rattus norvegicus [19]): 20%
- Activity (HeLa [20]): 39.4%
- Activity (Rattus norvegicus [21]): Active
- IC50 (HeLa [1]): 6.7 µM
- Activity (HeLa [22]): 4.8%
- Activity (HeLa [23]): 39%
- Activity (Rattus norvegicus [24]): inactive
- Activity (HeLa [25]): 11.6%
- Activity (Rattus norvegicus [26]): 2
- Activity (Salmonidae): inactive
- Activity (HeLa [27]): 46.7%
- Activity (Rattus norvegicus [28]): inactive
- Activity (HeLa [29]): 40.9%
- Activity (HeLa [30]): 93.4%
- Activity (HeLa [31]): 0.6%
- Activity (HeLa [32]): 5.4%

SMILES: COc1ccc2c(c1)SCc1cn(-c3ccc(Cl)cc3)nc1-2
- IC50 (HL-60): > 20 µM
- IC50 (HeLa [1]): > 20 µM

SMILES: COc1ccc(-n2ncc3c2-c2ccc(OC)cc2SC3)cc1
- IC50 (HL-60): 6.6 µM
- IC50 (HeLa [1]): 17.8 µM
- Activity (Salmonidae): inactive

SMILES: Clc1ccc2c(c1)SCc1cn[nH]c1-2
- IC50 (HL-60): > 20 µM
- IC50 (HeLa [1]): > 20 µM

SMILES: Clc1ccc(-n2ncc3c2-c2ccc(Cl)cc2SC3)cc1
- IC50 (HL-60): > 20 µM
- IC50 (HeLa [1]): > 20 µM

SMILES: COc1ccc(-n2ncc3c2-c2ccc(Cl)cc2SC3)cc1
- IC50 (HL-60): > 20 µM
- IC50 (HeLa [1]): > 20 µM

SMILES: COc1ccc2c(c1)SCc1cn(-c3ccccc3)nc1-2
- IC50 (HL-60): > 20 µM
- IC50 (HeLa [1]): > 20 µM

SMILES: COc1ccc2c(c1)SCc1cnc(-c3ccccc3)nc1-2
- IC50 (HL-60): 7.15 µM
